Experimental data from ChEMBL document CHEMBL1909618, “Non-steroidal dissociated glucocorticoid agonists: indoles as A-ring mimetics and function-regulating pharmacophores” (Bioorg Med Chem Lett, 2011).

Legend:
[1] = Clearance in Sprague-Dawley rat at 2 mg/kg, iv; type: ADME, organism-based; parameters: dose 2 mg/kg, route intravenous; details: in vivo
How it was run: (§1)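 Rat PK: IV dose 2 mg/kg in PEG400/water (70:30); oral dose 30 mg/kg in PEG400/H2O/Tween (80/18/2). Values are the mean of 3 rats.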

[2] = Cmax in Sprague-Dawley rat at 30 mg/kg, po; type: ADME, organism-based; parameters: dose 30 mg/kg, route oral; details: in vivo; how it was run: as §1
[3] = test system: Mus musculus; test: Toxicity in B10.R3 mouse collagen-induced arthritis model assessed as change in body fat level at 30 mg/kg, po qd for 5 weeks relative to control; type: organism-based; parameters: dose 30 mg/kg, route oral; details: in vivo, 840 h
How it was run: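 Arthritic B10.RIII CIA mice were dosed orally once daily for 5 weeks. At day 35 they were anesthetized with ketamine (50 mg/kg) and xylazine (15 mg/kg). Body fat was assessed by whole-body density scan. Serum triglycerides were measured by enzymatic kit (Wako L-Type TG-H) and free fatty acids by NEFA-C. Results are expressed as % change versus vehicle and compared by t-test.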

[4] = AUC (infinity) in B10.R3 mouse at 30 mg/kg, po; type: ADME, organism-based; parameters: time infinity, dose 30 mg/kg, route oral; details: plasma
How it was run: (§2)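 Mouse PK: IV dose 1 mg/kg in PEG400/water (70:30); oral dose 30 mg/kg given as a suspension in 30% Cremophor. Values are the mean of 3 mice.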

[5] = Cmax in B10.R3 mouse at 30 mg/kg, po; type: ADME, organism-based; parameters: dose 30 mg/kg, route oral; details: in vivo; how it was run: as §2
[6] = Half life in Sprague-Dawley rat at 2 mg/kg, iv; type: ADME, organism-based; parameters: dose 2 mg/kg, route intravenous; details: in vivo; how it was run: as §1
[7] = Oral bioavailability in B10.R3 mouse at 30 mg/kg; type: ADME, organism-based; details: in vivo; how it was run: as §2
[8] = Volume of distribution at steady state in B10.R3 mouse at 1 mg/kg, iv; type: ADME, organism-based; parameters: dose 1 mg/kg, route intravenous; details: in vivo, read-out: Vdss; how it was run: as §2
[9] = species: Homo sapiens; test: Selectivity ratio of IC50 for human recombinant glucocorticoid receptor to IC50 for human recombinant mineralocorticoid receptor
[10] = biological target: T1, Glucocorticoid receptor (Homo sapiens, UniProt P04150); test: Agonist activity at glucocorticoid receptor in human HeLa cells transfected with luciferase gene linked to MMTV promoter assessed as luciferase transactivation activity; type: functional, cell-based
T1 sequence (P04150 whole entry): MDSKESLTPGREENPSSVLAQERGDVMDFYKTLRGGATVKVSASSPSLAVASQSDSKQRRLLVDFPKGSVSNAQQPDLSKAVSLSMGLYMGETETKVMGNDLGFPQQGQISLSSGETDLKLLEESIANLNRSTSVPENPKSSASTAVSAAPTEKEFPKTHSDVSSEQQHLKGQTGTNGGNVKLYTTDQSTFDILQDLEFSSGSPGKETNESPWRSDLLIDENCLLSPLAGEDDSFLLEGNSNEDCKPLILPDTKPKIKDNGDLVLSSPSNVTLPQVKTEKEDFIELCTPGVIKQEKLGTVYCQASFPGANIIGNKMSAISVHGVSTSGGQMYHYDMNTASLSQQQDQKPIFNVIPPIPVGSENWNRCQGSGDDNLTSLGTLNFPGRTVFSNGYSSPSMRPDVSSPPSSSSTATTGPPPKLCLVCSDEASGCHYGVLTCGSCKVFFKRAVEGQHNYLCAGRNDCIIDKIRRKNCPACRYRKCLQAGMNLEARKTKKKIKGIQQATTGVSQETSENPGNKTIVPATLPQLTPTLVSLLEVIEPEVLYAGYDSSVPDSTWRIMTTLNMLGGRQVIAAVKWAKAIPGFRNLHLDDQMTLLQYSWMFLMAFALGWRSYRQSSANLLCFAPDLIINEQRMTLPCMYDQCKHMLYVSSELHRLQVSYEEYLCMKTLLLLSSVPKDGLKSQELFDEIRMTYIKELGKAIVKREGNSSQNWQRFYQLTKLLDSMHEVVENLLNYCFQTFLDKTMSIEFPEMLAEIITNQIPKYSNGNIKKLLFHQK

[11] = species: Homo sapiens; test: Selectivity ratio of IC50 for human recombinant glucocorticoid receptor to IC50 for human recombinant progesterone receptor
[12] = test system: Mus musculus; test: Toxicity in B10.R3 mouse collagen-induced arthritis model assessed as change in body weight at 30 mg/kg, po qd for 5 weeks relative to control; type: organism-based; parameters: dose 30 mg/kg, route oral; details: in vivo, 840 h
[13] = Clearance in B10.R3 mouse at 1 mg/kg, iv; type: ADME, organism-based; parameters: dose 1 mg/kg, route intravenous; details: in vivo; how it was run: as §2
[14] = AUC (infinity) in Sprague-Dawley rat at 30 mg/kg, po; type: ADME, organism-based; parameters: dose 30 mg/kg, route oral, time infinity; details: plasma; how it was run: as §1
[15] = test system: Mus musculus; test: Toxicity in B10.R3 mouse collagen-induced arthritis model assessed as change in serum insulin level at 30 mg/kg, po qd for 5 weeks by ELISA relative to control; type: organism-based; parameters: dose 30 mg/kg, route oral; details: in vivo, 840 h
[16] = Volume of distribution at steady state in Sprague-Dawley rat at 2 mg/kg, iv; type: ADME, organism-based; parameters: dose 2 mg/kg, route intravenous; details: in vivo, read-out: Vdss; how it was run: as §1
[17] = test system: Mus musculus; test: Antiinflammatory activity in po dosed mouse plasma assessed as inhibition of LPS-induced TNFalpha production administered 1 hr before LPS challenge measured after 1 hr; type: functional
How it was run: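 Mice received compound orally in Cremophor RH 1 h before LPS challenge. Plasma TNF-α was measured 1 h after challenge. n = 8 per group; doses were 3 and 10 mg/kg.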

[18] = Oral bioavailability in Sprague-Dawley rat at 30 mg/kg; type: ADME, organism-based; details: in vivo; how it was run: as §1

- clearance [1]: 51 mL/min/kg
- Cmax [2]: 955 ng/mL
- AUC(0-inf) [4]: 32700 ng·h/mL
- Cmax [5]: 6190 ng/mL
- half-life [6]: 1.7 h
- bioavailability [7]: 26%
- Vd [8]: 0.9 L/kg
- Ratio IC50 [9]: 100
- EC50 [10]: > 2000 nM
- Ratio IC50 [11]: 100
- clearance [13]: 4 mL/min/kg
- AUC(0-inf) [14]: 4850 ng·h/mL
- Vd [16]: 7.7 L/kg
- bioavailability [18]: 51%
Compound: CC(C)(C[C@@](O)(Cc1cc2ccc(C#N)cc2[nH]1)C(F)(F)F)c1cc(S(C)(=O)=O)cc2c1OCC2
- Activity [3]: 6%
- Activity [12]: -8%
- Activity [15]: -29%
- ED50 [17]: < 3 mg/kg
